Experiment [1] relates to HeLa. The experiment in a line: Growth inhibition of human HeLa cells incubated for 72 hrs at 1 uM by CCK8 assay. To be noted: read-out: GI. It counts as functional. The gist of the method:
(§1)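 CCK8 viability assay on a panel of human cancer cell lines, with an initial screen at fixed concentrations of 1 µM and 10 µM.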
(In general: Tetrazolium dyes change colour on reduction, which living cells bring about.)

The subject of experiment [2] is T47D. The experiment in a line: Induction of apoptosis in human T47D cells assessed as viable cells level at 5 uM incubated for 48 hrs by annexin V-FITC and propidium iodide staining based flow cytometry (reference value: 96%). It is filed as functional. (In general: A flow cytometer gives signals particle by particle.)
For the next experiment, the system named is OVCAR-5. The experiment in a line: Growth inhibition of human OVCAR5 cells incubated for 72 hrs at 1 uM by CCK8 assay. It counts as functional. To be noted: OVCAR-5, 72 h, read-out: GI. The gist of the method: as §1
Experiment [3] concerns the target T1, Cyclin-dependent kinase 5/CDK5 activator 1 (Homo sapiens) (UniProt Q00535+Q15078). The experiment in a line: Inhibition of human CDK5/p25 at 1 uM by enzymatic radiometric assay. It is filed as protein-complex assay.
For experiment [4], the target named is T1, Cyclin-dependent kinase 5/CDK5 activator 1 (Homo sapiens). As to the kind of experiment: Inhibition of human CDK5/p35 at 1 uM by enzymatic radiometric assay. It counts as protein-complex assay.
Experiment [5] concerns NCI-H1299. As to the kind of experiment: Growth inhibition of human H1299 cells incubated for 72 hrs at 1 uM by CCK8 assay. It is filed as functional. To be noted: NCI-H1299, 72 h, read-out: GI. The method, boiled down: as §1
Experiment [6] relates to NCI-H1299. The experiment in a line: Growth inhibition of human H1299 cells incubated for 72 hrs by CCK8 assay. It counts as functional, cell-based. The following applies: NCI-H1299, 72 h.
Experiment [7] concerns T47D. The experiment in a line: Induction of apoptosis in human T47D cells assessed as viable cells level at 0.5 uM incubated for 48 hrs by annexin V-FITC and propidium iodide staining based flow cytometry (reference value: 96%). It is filed as functional.
In the next experiment the test system is A549. The experiment in a line: Growth inhibition of human A549 cells incubated for 72 hrs at 1 uM by CCK8 assay. To be noted: A549, 72 h, read-out: GI. It counts as functional. The gist of the method:
as §1

Experiment [8] has as its system T47D. As to the kind of experiment: Induction of cell cycle arrest in human T47D cells assessed as increase in G0/G1 phase accumulation at 0.1 to 1 uM incubated for 24 hrs by flow cytometry. It is filed as functional, cell-based. The gist of the method: (§2)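 Cells were treated for 24 h with compound at 0.1, 0.5 and 1 µM, with LEE011 or vehicle (DMSO) alongside. Cell-cycle phase distribution was then determined by flow cytometry.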

For the next experiment, the target named is CDK4/Cyclin D3 (Homo sapiens, UniProt P11802). The experiment in a line: Inhibition of human CDK4/CyclinD3 by enzymatic radiometric assay. It counts as protein-complex assay. The method, boiled down:
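CDK4 activity measured with the Eurofins KinaseProfiler. IC50 and inhibition values are means of two independent experiments.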

The subject of experiment [9] is T47D. The experiment in a line: Induction of apoptosis in human T47D cells assessed as early apoptotic cells level at 5 uM incubated for 48 hrs by annexin V-FITC and propidium iodide staining based flow cytometry (reference value: 0.75%). It is filed as functional.
In experiment [10] the target is Vascular endothelial growth factor receptor 2 (Homo sapiens, UniProt P35968). As to the kind of experiment: Inhibition of human VEGFR2 by enzymatic radiometric assay. The method, boiled down:
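IC50 was determined through a commercial kinase profiling service. Values are the mean of two independent experiments.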

Experiment [11] concerns T47D. The experiment in a line: Induction of cell cycle arrest in human T47D cells assessed as increase in G2 phase accumulation at 0.1 to 1 uM incubated for 24 hrs by flow cytometry. It counts as functional, cell-based. The gist of the method: as §2
Experiment [12] relates to T47D. The experiment in a line: Induction of apoptosis in human T47D cells assessed as necrotic cells level at 5 uM incubated for 48 hrs by annexin V-FITC and propidium iodide staining based flow cytometry (reference value: 2.79%). It is filed as functional.
Experiment [13] relates to T47D. As to the kind of experiment: Induction of cell cycle arrest in human T47D cells assessed as reduction in S phase accumulation at 0.1 to 1 uM incubated for 24 hrs by flow cytometry. It is filed as functional, cell-based. The gist of the method: as §2
In experiment [14] the target is CDK4/Cyclin D3 (Homo sapiens) (UniProt P11802+P30281). As to the kind of experiment: Inhibition of human CDK4/CyclinD3 at 1 uM by enzymatic radiometric assay. It counts as protein-complex assay. The gist of the method:
(§3)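 Kinase panel run through the Eurofins KinaseProfiler, with compound at a fixed 1 µM. Values are means of two independent experiments.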

The test system of experiment [15] is HeLa. The experiment in a line: Growth inhibition of human HeLa cells incubated for 72 hrs at 10 uM by CCK8 assay. It is filed as functional. The following applies: read-out: GI. The method, boiled down:
as §1

The subject of experiment [16] is T47D. The experiment in a line: Growth inhibition of human T47D cells incubated for 72 hrs at 1 uM by CCK8 assay. It counts as functional. To be noted: read-out: GI. The gist of the method: as §1
Experiment [17] relates to T47D. The experiment in a line: Induction of apoptosis in human T47D cells assessed as late apoptotic cells level at 1 uM incubated for 48 hrs by annexin V-FITC and propidium iodide staining based flow cytometry (reference value: 0.48%). It counts as functional.
The next experiment deals with MCF7. The experiment in a line: Growth inhibition of human MCF7 cells incubated for 72 hrs by CCK8 assay. It counts as functional, cell-based. To be noted: MCF7, 72 h.
Experiment [18] relates to T47D. As to the kind of experiment: Induction of apoptosis in human T47D cells assessed as early apoptotic cells level at 0.25 uM incubated for 48 hrs by annexin V-FITC and propidium iodide staining based flow cytometry (reference value: 0.75%). It counts as functional.
Experiment [19] has as its target CDK18/Cyclin Y (Homo sapiens) (UniProt Q07002+Q8ND76). The experiment in a line: Inhibition of human CDK18/CyclinY at 1 uM by enzymatic radiometric assay. It counts as protein-complex assay. The gist of the method:
as §3

This is an account of results in ChEMBL document CHEMBL4052710 (Bioorg Med Chem Lett, 2017).

As usually defined, the inhibition is the change of the read-out against control, counted positive when it falls. As usually defined, the IC50 is the concentration needed to halve the response being measured. Low values mean greater potency, high ones weaker potency.

Molecules are shown by their SMILES. Activity calls are given as the source filed them. No cut-off for these calls is given here. Bounds are passed on as bounds.

T1 sequence (Q00535 whole entry): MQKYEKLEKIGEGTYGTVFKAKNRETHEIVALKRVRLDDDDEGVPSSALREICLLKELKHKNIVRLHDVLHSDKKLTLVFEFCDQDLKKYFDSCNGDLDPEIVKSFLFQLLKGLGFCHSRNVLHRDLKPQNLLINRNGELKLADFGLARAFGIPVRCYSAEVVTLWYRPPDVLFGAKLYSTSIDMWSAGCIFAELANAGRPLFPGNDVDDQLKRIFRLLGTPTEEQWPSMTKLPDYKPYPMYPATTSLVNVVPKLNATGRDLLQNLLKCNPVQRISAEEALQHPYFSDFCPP
T1 sequence (Q15078 99-307 partner limits assumed): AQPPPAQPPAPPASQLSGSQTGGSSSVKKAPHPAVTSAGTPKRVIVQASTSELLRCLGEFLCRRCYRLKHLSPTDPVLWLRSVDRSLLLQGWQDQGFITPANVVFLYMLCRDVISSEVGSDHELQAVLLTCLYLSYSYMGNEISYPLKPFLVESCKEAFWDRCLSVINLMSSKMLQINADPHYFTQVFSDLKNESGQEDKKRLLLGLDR
Chain of CDK4/Cyclin D3 (P11802 whole entry): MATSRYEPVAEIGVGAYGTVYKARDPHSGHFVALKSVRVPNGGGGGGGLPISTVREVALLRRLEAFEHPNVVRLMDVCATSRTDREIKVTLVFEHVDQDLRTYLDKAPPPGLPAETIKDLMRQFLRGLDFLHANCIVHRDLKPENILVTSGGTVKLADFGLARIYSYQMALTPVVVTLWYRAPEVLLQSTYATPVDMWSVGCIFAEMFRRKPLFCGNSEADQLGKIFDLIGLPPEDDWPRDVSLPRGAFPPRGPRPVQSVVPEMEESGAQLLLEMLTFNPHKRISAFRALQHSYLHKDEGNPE
Chain of CDK4/Cyclin D3 (P30281 whole entry, further chain): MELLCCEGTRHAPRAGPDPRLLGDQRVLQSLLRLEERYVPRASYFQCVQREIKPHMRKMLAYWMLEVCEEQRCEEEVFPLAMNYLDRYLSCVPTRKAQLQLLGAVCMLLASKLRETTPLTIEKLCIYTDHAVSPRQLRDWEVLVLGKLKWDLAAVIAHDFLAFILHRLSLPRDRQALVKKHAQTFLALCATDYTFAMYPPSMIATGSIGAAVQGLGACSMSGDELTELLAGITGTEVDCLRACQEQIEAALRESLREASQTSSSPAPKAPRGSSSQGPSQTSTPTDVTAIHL
Chain of Vascular endothelial growth factor receptor 2 (P35968 whole entry): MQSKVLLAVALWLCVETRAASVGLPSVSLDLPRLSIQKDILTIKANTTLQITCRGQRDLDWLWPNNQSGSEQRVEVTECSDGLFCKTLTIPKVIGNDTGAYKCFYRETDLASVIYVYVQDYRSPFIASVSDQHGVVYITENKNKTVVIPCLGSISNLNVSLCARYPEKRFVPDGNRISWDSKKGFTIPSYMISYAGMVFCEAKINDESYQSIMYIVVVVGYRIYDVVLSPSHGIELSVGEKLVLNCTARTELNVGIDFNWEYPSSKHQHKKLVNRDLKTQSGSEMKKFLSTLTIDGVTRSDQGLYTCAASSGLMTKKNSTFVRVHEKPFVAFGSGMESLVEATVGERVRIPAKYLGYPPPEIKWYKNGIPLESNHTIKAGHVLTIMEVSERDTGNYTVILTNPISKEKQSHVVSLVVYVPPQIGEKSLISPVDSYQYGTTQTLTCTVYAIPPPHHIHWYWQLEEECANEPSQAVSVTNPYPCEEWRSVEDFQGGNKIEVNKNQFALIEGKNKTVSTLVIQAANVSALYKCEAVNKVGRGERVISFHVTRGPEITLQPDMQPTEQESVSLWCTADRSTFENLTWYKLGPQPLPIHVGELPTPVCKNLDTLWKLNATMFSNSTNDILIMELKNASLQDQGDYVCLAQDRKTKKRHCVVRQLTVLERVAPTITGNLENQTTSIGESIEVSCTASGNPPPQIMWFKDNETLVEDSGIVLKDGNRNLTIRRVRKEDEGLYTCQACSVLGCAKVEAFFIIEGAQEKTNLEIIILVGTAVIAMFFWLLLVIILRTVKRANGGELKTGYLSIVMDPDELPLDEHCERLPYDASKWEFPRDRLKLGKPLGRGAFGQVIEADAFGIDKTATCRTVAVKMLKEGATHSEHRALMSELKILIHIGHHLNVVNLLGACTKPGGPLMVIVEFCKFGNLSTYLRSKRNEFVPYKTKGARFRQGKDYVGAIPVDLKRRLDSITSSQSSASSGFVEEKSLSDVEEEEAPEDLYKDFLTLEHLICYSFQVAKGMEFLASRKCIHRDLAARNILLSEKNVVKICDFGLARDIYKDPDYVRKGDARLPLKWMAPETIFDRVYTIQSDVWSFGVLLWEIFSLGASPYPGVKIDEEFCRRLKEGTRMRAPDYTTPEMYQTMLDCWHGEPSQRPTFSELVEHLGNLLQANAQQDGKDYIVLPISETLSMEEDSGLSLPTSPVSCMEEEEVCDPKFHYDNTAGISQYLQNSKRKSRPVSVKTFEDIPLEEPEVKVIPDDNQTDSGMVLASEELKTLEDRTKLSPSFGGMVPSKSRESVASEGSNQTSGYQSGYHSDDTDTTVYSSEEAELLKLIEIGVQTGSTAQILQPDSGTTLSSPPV

Take `CN(C)C(=O)c1cc2cnc(Nc3ccc(NC(=O)C4(C(=O)Nc5ccc(F)cc5)CC4)cc3)nc2n1C1CCCC1`: the inhibition of growth at 1 µM stood at 49.8% in the experiment with HeLa [1]; 65.4% with OVCAR-5; 93.3% in the experiment on NCI-H1299 [5]; 86.6% in the experiment on A549; 74.7% in the experiment on T47D [16]. Further, the Activity is given as 85% in the experiment with T47D [2]; 93.1% in the experiment on T47D [7]; 7.45% in the experiment with T47D [9]; 2.23% in the experiment on T47D [12]; 4.98% in the experiment on T47D [17]; 0.52% in the experiment with T47D [18]. Further, the inhibition in experiment [3] was 86%; in [4], 81%; in experiment [14] it was 102%; in [19], 6%. Further, the IC50 in the experiment on NCI-H1299 [6] is 221 nM; on CDK4/Cyclin D3, 142 nM; in experiment [10] it was over 10000 nM; with MCF7 it was 338 nM. The result with T47D [8], with T47D [11] and with T47D [13] was Active. Moreover, the inhibition of growth at 10 µM in the experiment with HeLa [15] came out at 73.7%.
